The nature of the data set: Toxicity liver stage against HepG2, at 10uM. The settings on record: human, HepG2-A16-CD81EGFP cells; read-out: INHIBITION
Details: test concentration 10 uM, cell line HepG2-A16-CD81EGFP. In kind it is cell-based. In a few lines:
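Uninfected HepG2-A16-CD81EGFP cells, 3 × 10^3 per well, 1536-well, plated on prespotted compound at 10 μM final, parasite-free screening media added to match infected plates; puromycin 10 μM positive, DMSO 0.5% negative; run in parallel with 48 h PbLuc assay at 37 °C, 5% CO2; viability by CellTiter-Glo luminescence, normalized to controls.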
`NC(=O)CN1C(=O)CO[C@H]2CN(Cc3ccc(F)c(F)c3)C[C@H]21`: the cytotoxicity at 10 µM was 2.44%.
As for `Cc1cc(O)cc(=O)n1CCCC(=O)Nc1n[nH]c2cccc(F)c12`, the figure is -8.85%; as for `CN(C)S(=O)(=O)NCc1nn(CCN2CCCC2)c(=O)c2ccccc12`, -6.88%; as for `CN(C)CCCNC(=O)c1cc(Cl)ccc1Cl`, -6.56%.
As for `CC(CO)NC(=O)c1ccc2[nH]/c(=N\S(C)(=O)=O)sc2c1` (stereo not given), the figure is -3.24%; as for `CC(=O)c1c(C)nn(S(=O)(=O)c2ccc(C)c(C)c2)c1C`, -8.46%.
For `CCOCCCNC(=O)C(C)n1cc(Br)cn1` (stereo not given) the value was -4.24%.
On to `CCCc1noc(C2CCN(S(=O)(=O)c3cccs3)CC2)n1`, for which the cytotoxicity at 10 µM was found to be 1.5%.
As to `Cc1nccn1-c1ccc(NS(=O)(=O)c2cnn(C)c2)cn1`, the cytotoxicity at 10 µM is -6.38%.
As for `CCOCCOc1ccc(S(=O)(=O)N2CCc3c(nc[nH]c3=O)C2)cc1`, the figure is -5.85%; as for `CN(CCc1cccs1)CCc1nccs1`, -5.81%; as for `CC1(C)CN(C(=O)Nc2cc(C(F)(F)F)c[nH]c2=O)CCO1`, 5.12%.
As for `COC(=O)NCCC(=O)NC(C)Cc1ccccc1Br` (stereo not given), the figure is -5.29%; as for `CCN1CC(C(=O)NC(C)(C)CC)CC1=O` (stereo not given), 1.82%; as for `CCCc1ccc(S(=O)(=O)NCCNC(=O)c2ccoc2)cc1`, 7.36%.
As for `O=S(=O)(c1cccnc1)N1CCCC1COc1ccccc1` (stereo not given), the cytotoxicity at 10 µM is -9.32%.
For `CC(C)C1CN(S(=O)(=O)Cc2cccc(C#N)c2)CCS1` (stereo not given) the value was 2.66%; for `CC(CC(=O)NS(C)(=O)=O)C1CCCCC1` (stereo not given), -13.5%.
As for `CNC(=O)NC(=O)CNC(CC(F)(F)F)c1ccc(F)cc1` (stereo not given), the figure is 7.69%; as for `Cc1ccc(N2CCCC(N3CCC(CO)CC3)C2=O)cc1` (stereo not given), 0.473%; as for `CCC(CC)S(=O)(=O)NC(=O)c1ccc2c(c1)ncn2C`, -6.58%.
For `CCn1cc(CNC2CCN(c3cccc(Cl)c3)C2)cn1` (stereo not given) the value was -10.1%; for `O=C(NCc1ccc(Br)c(F)c1)Nc1cn[nH]c1`, -6.62%; for `CSc1ccccc1CN1CCn2nc(CNC(=O)N(C)C)cc2C1`, 19.5%.
As to `CNC(=O)C1CCCN(c2nc(-c3ccco3)nc3c2CCNCC3)C1` (stereo not given), the cytotoxicity at 10 µM was -7.74%.
For `COCCC(=O)N1CCCC(CCc2ccc(F)c(F)c2)C1` (stereo not given) the value was -2.59%; for `Fc1ccc(C(CNc2ccncn2)N2CCCCC2)cc1` (stereo not given), -1.88%; for `CSCc1nc(CNC(=O)C2CCCN(CC(N)=O)C2)cs1` (stereo not given), -7.82%.
For `CC(C)C(C(=O)N1CCN(c2nccs2)CC1)n1cncn1` (stereo not given) the value was -4.35%; for `Cc1nc(C2CCCN2CCC(=O)N2CCc3ccccc32)no1` (stereo not given), -1.07%.
As for `Cn1cc(C2CCCN2C(=O)CCc2cnn(-c3ccccc3)c2)cn1` (stereo not given), the figure is -6.88%; as for `CN(C)c1cc2c(nn1)CCN(C(=O)C1CCCc3ccccc31)C2` (stereo not given), -8.57%; as for `Cc1ccc(CNC(=O)CN2CCOC(Cn3cncn3)C2)s1` (stereo not given), -8.45%.
As to `Cc1nc(C)n(CC2CCCN(CCOc3ccccc3F)C2)n1` (stereo not given), the cytotoxicity at 10 µM is -18.5%.
For `CCn1ncc2c1CCCC2NCc1ccc2c(c1)CCO2` (stereo not given) the value was -4.47%; for `Cc1cccc(C2(C(=O)NCC3CCN(CC(F)(F)F)C3)CCC2)c1` (stereo not given), -11.5%; for `CCc1cccc(N2CCC(NC(=O)CCNC(N)=O)CC2)c1`, -12.5%.
Regarding `Cc1ccc(C(=O)N2CC3(CCNCC3)c3cc(Cl)ccc32)cn1`, the cytotoxicity at 10 µM was determined as 1.61%.
With `O=C(c1ccncc1)N1CC2(CCNCC2)c2cc(Cl)ccc21`, the cytotoxicity at 10 µM is -3.22%.
For `Cc1cc2c(=O)n3c(nc2s1)CCN(Cc1cncn1C)CC3` the value was -14.2%.

The record behind these values is ChEMBL document CHEMBL4513216, “Probing the Open Global Health Chemical Diversity Library for Multistage-Active Starting Points for Next-Generation Antimalarials” (ACS Infect Dis, 2020).
